Experiment [1] has as its target T1, Endothelin receptor type B (Sus scrofa, UniProt P35463).
T1 sequence (P35463 whole entry): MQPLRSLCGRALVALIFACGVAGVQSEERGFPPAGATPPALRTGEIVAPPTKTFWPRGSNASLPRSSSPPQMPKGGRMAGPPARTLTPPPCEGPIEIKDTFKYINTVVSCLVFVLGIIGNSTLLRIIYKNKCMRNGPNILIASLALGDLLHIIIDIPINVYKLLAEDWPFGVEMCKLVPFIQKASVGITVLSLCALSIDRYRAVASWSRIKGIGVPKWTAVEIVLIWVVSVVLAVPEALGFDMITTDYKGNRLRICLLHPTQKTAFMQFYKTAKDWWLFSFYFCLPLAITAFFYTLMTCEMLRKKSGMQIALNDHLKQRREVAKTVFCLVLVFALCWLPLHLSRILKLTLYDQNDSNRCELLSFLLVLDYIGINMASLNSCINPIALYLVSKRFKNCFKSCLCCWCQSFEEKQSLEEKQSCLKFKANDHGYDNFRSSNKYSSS
Description: Binding affinity towards endothelin B receptor in porcine cerebellum membranes. The experiment is classed as cell membranes, Membrane. A digest of the protocol: (§1)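 Competitive binding in porcine membranes: aortic smooth muscle for ETA and cerebellum for ETB, run by a previously reported method. Variation was generally within 10%.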

The next experiment addresses T2, Endothelin-1 receptor (Sus scrofa, UniProt Q29010).
T2 sequence (Q29010 whole entry): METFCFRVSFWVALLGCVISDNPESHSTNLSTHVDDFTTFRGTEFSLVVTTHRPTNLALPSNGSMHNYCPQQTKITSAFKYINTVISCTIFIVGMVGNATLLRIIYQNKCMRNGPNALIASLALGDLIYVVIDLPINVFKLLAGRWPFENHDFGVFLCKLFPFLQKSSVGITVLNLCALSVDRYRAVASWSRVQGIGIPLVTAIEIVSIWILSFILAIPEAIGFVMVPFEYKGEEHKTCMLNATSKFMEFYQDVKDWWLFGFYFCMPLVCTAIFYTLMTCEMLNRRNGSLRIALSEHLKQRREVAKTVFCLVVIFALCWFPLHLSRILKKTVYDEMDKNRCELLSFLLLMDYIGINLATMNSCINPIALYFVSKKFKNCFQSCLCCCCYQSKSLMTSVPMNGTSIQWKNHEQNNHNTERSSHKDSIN
Description: Binding affinity towards endothelin A receptor in porcine aortic smooth muscle membranes. Put shortly: as §1

Molecules are shown by their SMILES.

Consider `CCCCCC[C@@H](NC(=O)[C@@H](Cc1c(Br)[nH]c2ccccc12)NC(=O)C(CC(C)C)NC(=O)N1[C@H](C)CCC[C@@H]1C)C(=O)O` (stereo partly specified), for which the results for the half-inhibitory concentration (IC50) (in experiment [1]; at Endothelin-1 receptor) were 1900 nM and 110 nM, respectively.
For `Cc1[nH]c2ccccc2c1C[C@H]1NC(=O)[C@H](CC(C)C)NC(=O)[C@@H](C(C)C)NC(=O)[C@@H]2CCCN2C(=O)[C@@H](CC(=O)O)NC1=O`, in that order: 870 nM and 51 nM.
As for `Cc1[nH]c2ccccc2c1C[C@H]1NC(=O)[C@H](C2CC2)NC(=O)[C@@H](C(C)C)NC(=O)[C@@H]2CCCN2C(=O)[C@@H](CC(=O)O)NC1=O`, the IC50 in experiment [1] came to 270 nM; at Endothelin-1 receptor it was 8.1 nM.
Taken in the same sequence, the figures for `CCCCC(NC(=O)[C@@H](Cc1c(Cl)[nH]c2ccccc12)NC(=O)C(NC(=O)N1[C@H](C)CCC[C@@H]1C)C(C)CC)C(=O)O` (stereo partly specified) were 4.6 nM and 51 nM.
For `CC(C)CC(NC(=O)N1[C@H](C)CCC[C@@H]1C)C(=O)N[C@H](Cc1c(Br)[nH]c2ccccc12)C(=O)NC(Cc1cnc[nH]1)C(=O)O` (stereo partly specified), in that order: 76 nM and 3.8 nM.
Taken in the same sequence, the figures for `CCCCC(NC(=O)[C@@H](Cc1c(Cl)[nH]c2ccccc12)NC(=O)C(NC(=O)N1[C@H](C)CCC[C@@H]1C)C(C)C)C(=O)O` (stereo partly specified) were 4.6 nM and 33 nM.
Regarding `CCCCC(NC(=O)[C@@H](Cc1c(Cl)[nH]c2ccccc12)NC(=O)C(CCCC)NC(=O)N1[C@H](C)CCC[C@@H]1C)C(=O)O` (stereo partly specified), the figures for the IC50 (in experiment [1]; on Endothelin-1 receptor) were 6.1 nM and 9 nM, respectively.
As for `CCCC(NC(=O)[C@@H](Cc1c(C#N)[nH]c2ccccc12)NC(=O)C(NC(=O)N1[C@H](C)CCC[C@@H]1C)C(C)C)C(=O)O` (stereo partly specified), the 50% inhibitory concentration (IC50) in experiment [1] stood at 5.6 nM; at Endothelin-1 receptor, 3000 nM.
For `CCCCC(NC(=O)[C@@H](Cc1c(Cl)[nH]c2ccccc12)NC(=O)C(NC(=O)N1[C@H](C)CCC[C@@H]1C)C1CC1)C(=O)O` (stereo partly specified), in that order: 1.3 nM and 9.3 nM.
`CCCCC(NC(=O)[C@@H](Cc1c(Br)[nH]c2ccccc12)NC(=O)C(CC(C)C)NC(=O)N1CCCCC1)C(=O)O` (stereo partly specified): the results for the IC50 (in experiment [1]; at Endothelin-1 receptor) were 110 nM and 26 nM, respectively.
`CSCCC(NC(=O)[C@@H](Cc1c(Br)[nH]c2ccccc12)NC(=O)C(CC(C)C)NC(=O)N1[C@H](C)CCC[C@@H]1C)C(=O)O` (stereo partly specified): the IC50 was 4.5 nM in experiment [1] and 2.2 nM on Endothelin-1 receptor.
For `CSCCC(NC(=O)[C@@H](Cc1c(C)[nH]c2ccccc12)NC(=O)C(CC(C)C)NC(=O)N1[C@H](C)CCC[C@@H]1C)C(=O)O` (stereo partly specified), in that order: 13 nM and 8 nM.
For `Cc1[nH]c2ccccc2c1C[C@@H](NC(=O)C(CC(C)C)NC(=O)N1[C@H](C)CCC[C@@H]1C)C(=O)NC(Cc1c[nH]cn1)C(=O)O` (stereo partly specified), the IC50 in experiment [1] stood at 99 nM; on Endothelin-1 receptor, 2.8 nM.
Regarding `CCCC(NC(=O)[C@@H](Cc1c(Br)[nH]c2ccccc12)NC(=O)C(CC(C)C)NC(=O)N1[C@H](C)CCC[C@@H]1C)C(=O)O` (stereo partly specified), the IC50 in experiment [1] amounted to 2.1 nM; at Endothelin-1 receptor it was 9.2 nM.
Taken in the same sequence, the figures for `CCCCC(NC(=O)[C@@H](Cc1c(C#N)[nH]c2ccccc12)NC(=O)C(CC(C)C)NC(=O)N1[C@H](C)CCC[C@@H]1C)C(=O)O` (stereo partly specified) were 1.6 nM and 470 nM.
Turning to `CCCCC(NC(=O)[C@@H](Cc1c(Br)[nH]c2ccccc12)NC(=O)C(CC(C)C)NC(=O)N1CCCCC1C)C(=O)O` (stereo partly specified), the IC50 came to 34 nM in experiment [1] and 8.1 nM on Endothelin-1 receptor.
For `Cc1[nH]c2ccccc2c1C[C@@H](NC(=O)C(NC(=O)N1[C@H](C)CCC[C@@H]1C)C1CC1)C(=O)NC(Cc1c[nH]cn1)C(=O)O` (stereo partly specified), in that order: 170 nM and 4.8 nM.
For `CC(C)CC(NC(=O)[C@@H](Cc1c(Br)[nH]c2ccccc12)NC(=O)C(CC(C)C)NC(=O)N1[C@H](C)CCC[C@@H]1C)C(=O)O` (stereo partly specified), in that order: 14 nM and 21 nM.
As for `CCCCC(NC(=O)[C@@H](Cc1c(CC)[nH]c2ccccc12)NC(=O)C(CC(C)C)NC(=O)N1[C@H](C)CCC[C@@H]1C)C(=O)O` (stereo partly specified), the values for the half-maximal inhibitory concentration (IC50) (in experiment [1]; on Endothelin-1 receptor) were 5 nM and 180 nM, respectively.
For `CCCCC(NC(=O)[C@@H](Cc1c(Cl)[nH]c2ccccc12)NC(=O)C(CC(C)C)NC(=O)N1[C@H](C)CCC[C@@H]1C)C(=O)O` (stereo partly specified), in that order: 5.6 nM and 15 nM.
Taken in the same sequence, the figures for `CCCCC(NC(=O)[C@@H](Cc1c(Br)[nH]c2ccccc12)NC(=O)C(CC(C)C)NC(=O)N1[C@H](C)CCC[C@@H]1C)C(=O)O` (stereo partly specified) were 2.5 nM and 5.6 nM.
Taken in the same sequence, the figures for `CCCCC(NC(=O)[C@@H](Cc1c(Cl)[nH]c2ccccc12)NC(=O)C(CC1CC1)NC(=O)N1[C@H](C)CCC[C@@H]1C)C(=O)O` (stereo partly specified) were 6.2 nM and 14 nM.
Consider `CCCSCC(NC(=O)[C@@H](Cc1c(Br)[nH]c2ccccc12)NC(=O)C(CC(C)C)NC(=O)N1[C@H](C)CCC[C@@H]1C)C(=O)O` (stereo partly specified), for which the IC50 in experiment [1] is 1.9 nM; at Endothelin-1 receptor, 2.4 nM.
For `CCCCC(NC(=O)[C@@H](Cc1c(Cl)[nH]c2ccccc12)NC(=O)C(NC(=O)N1[C@H](C)CCC[C@@H]1C)C1CCCC1)C(=O)O` (stereo partly specified), in that order: 2.7 nM and 46 nM.
Taken in the same sequence, the figures for `CC(C)CC(NC(=O)N1[C@H](C)CCC[C@@H]1C)C(=O)N[C@H](Cc1c(Br)[nH]c2ccccc12)C(=O)NC(Cc1c[nH]c2ccccc12)C(=O)O` (stereo partly specified) were 1100 nM and 6.7 nM.
In the case of `CCCCC(NC(=O)[C@@H](Cc1c(Br)[nH]c2ccccc12)NC(=O)C(CC(C)C)NC(=O)N1CCCC1)C(=O)O` (stereo partly specified), the concentration for half-maximal inhibition (IC50) in experiment [1] came out at 2700 nM; on Endothelin-1 receptor, 160 nM.
For `CCCCC(NC(=O)[C@@H](Cc1c(C)[nH]c2ccccc12)NC(=O)C(CC(C)C)NC(=O)N1[C@H](C)CCC[C@@H]1C)C(=O)O` (stereo partly specified), in that order: 13 nM and 9.6 nM.
Turning to `CCCCC(NC(=O)[C@@H](Cc1c(Br)[nH]c2ccccc12)NC(=O)C(CC(C)C)NC(=O)N1CCCCCC1)C(=O)O` (stereo partly specified), the half-maximal inhibitory concentration (IC50) is 28 nM in experiment [1] and 9.1 nM at Endothelin-1 receptor.
For the compound `CCCCC(NC(=O)[C@@H](Cc1c(C)[nH]c2ccccc12)NC(=O)C(NC(=O)N1[C@H](C)CCC[C@@H]1C)C1CC1)C(=O)O` (stereo partly specified), the IC50 was 2.9 nM in experiment [1] and 5.7 nM at Endothelin-1 receptor.
Taken in the same sequence, the figures for `CCCCC(NC(=O)[C@@H](Cc1c(Br)[nH]c2ccccc12)NC(=O)C(CC(C)C)NC(=O)N1CCCCCCC1)C(=O)O` (stereo partly specified) were 26 nM and 27 nM.
For `C=CCC(NC(=O)[C@@H](Cc1c(Br)[nH]c2ccccc12)NC(=O)C(CC(C)C)NC(=O)N1[C@H](C)CCC[C@@H]1C)C(=O)O` (stereo partly specified), in that order: 4.2 nM and 9.8 nM.
Taken in the same sequence, the figures for `CCCCC(NC(=O)[C@@H](Cc1c(C#N)[nH]c2ccccc12)NC(=O)C(NC(=O)N1[C@H](C)CCC[C@@H]1C)C(C)C(C)C)C(=O)O` (stereo partly specified) were 7.1 nM and 810 nM.
As to `CCCCC(NC(=O)[C@@H](Cc1c(Cl)[nH]c2ccccc12)NC(=O)C(CCC)NC(=O)N1[C@H](C)CCC[C@@H]1C)C(=O)O` (stereo partly specified), the figures for the 50% inhibitory concentration (IC50) (in experiment [1]; at Endothelin-1 receptor) were 7.9 nM and 20 nM, respectively.

Values taken from ChEMBL document CHEMBL1129335, “Synthesis and structure-activity relationships of 2-substituted D-tryptophan-containing peptidic endothelin receptor antagonists: importance of the C-2 substituent of the D-tryptophan residue for endothelin A and B receptor subtype selectivity” (J Med Chem, 1996).
